Data as given in ChEMBL document CHEMBL1133128, “Hepatitis C viral IRES inhibition by phenazine and phenazine-like molecules” (Bioorg Med Chem Lett, 2000).
Values after ≈ are worked out from the molar mass of the structure shown.

Experiments:
[1] = Ratio of inhibitory concentration against Hepatitis C Viral IRES in HC40 cells to that of HCF cells was determined; assay type: functional
Summary of the method: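 Ratio of the HC40 value to the HCF value. HCF cells are pooled Huh-7 stably transfected with CMV-Fluci (CMV control, no IRES control). Both lines seeded at 1.5×10^4/well 24 h ahead, dosed at various concentrations in 0.2% DMSO final for 24 h at 37 °C, washed twice in PBS, lysed in luciferin buffer for 10 min in the dark, and luciferase read.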

Huh-7 [2] = experiment: Anti-Hepatitis C Viral IRES activity of compound by measured as Fluci signal in HC40 cells; assay type: functional, cell-based; details: Homo sapiens
Summary of the method: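 Huh7-derived HC40 line expressing CAT-IRES-Fluci under a CMV promoter, so luciferase reports IRES-dependent translation. Cells seeded at 1.5×10^4/well 24 h before dosing. Compounds added at various concentrations in 0.2% DMSO final and incubated 24 h at 37 °C. Cells washed twice in PBS, lysed 10 min in the dark in luciferin lysis buffer, then luciferase read.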

Huh-7 [3] = experiment: Cytotoxic concentration of compound HC40 cells determined by using MTT assay; assay type: functional; details: Homo sapiens

Compound | Ratio [1] | IC50 (Huh-7 [2]) | CC50 (Huh-7 [3])
CCN(CC)c1ccc2[o+]c3cc(C)c(N)cc3nc2c1.[Cl-] | 3 | 1 µg/mL | < 1 µg/mL
Nc1ccc2c(c1)NC(=O)c1cc(N)cnc1O2 | – | > 10 µg/mL | > 10 µg/mL
Cc1cc2nc3ccc(N(C)C)cc3nc2cc1I | – | > 10 µg/mL | > 10 µg/mL
Cc1cc2nc3ccc(O)cc3nc2cc1N | >2.7 | 3.74 µg/mL (≈ 16.6 µM) | > 10 µg/mL
CN(C)c1ccc(Nc2ccc(N(C)C)cc2)cc1 | 0.8 | 2.19 µg/mL (≈ 8.58 µM) | 2.3 µg/mL (≈ 9.01 µM)
Nc1ccc2c(c1)Oc1ncccc1C(=O)N2 | – | > 10 µg/mL | > 10 µg/mL
Nc1ccc2[nH]c3ccc(N)cc3c2c1 | – | > 10 µg/mL | > 10 µg/mL
Nc1cc2nc3ccccc3nc2cc1N | 2.5 | 4.03 µg/mL (≈ 19.2 µM) | > 10 µg/mL
Nc1ccc(Nc2ccc(N)cc2)cc1 | – | > 10 µg/mL | –
CN(C)c1ccc2c(c1)Sc1cc(N(C)C)ccc1N2C(=O)c1ccccc1 | – | > 10 µg/mL | > 10 µg/mL
Cc1cc2nc3ccc(N(C)C)cc3nc2cc1N | 10 | 0.02 µg/mL (≈ 0.0793 µM) | > 10 µg/mL
Cc1cc2c(cc1N)N(c1ccccc1C)c1cc(N(C)C)c(C)cc1N2 | 1 | 1 µg/mL (≈ 2.79 µM) | > 10 µg/mL
CN(C)c1ccc(C(=O)c2ccc(N(C)C)cc2)cc1 [MICHLER'S KETONE] | – | > 10 µg/mL | –
CC(=O)[O-].Nc1ccc2nc3ccc(N)cc3[s+]c2c1 [THIONIN ACETATE] | 1.7 | 2.86 µg/mL | 4.67 µg/mL
